Broadly, the IC50 is the midpoint of a concentration-inhibition curve. As a reminder, the pIC50 is the negative decadic logarithm of the IC50, by convention in mol/L. One may read the AUC as the area under the concentration-time curve, a measure of exposure. A low value points to less exposure. The term bioavailability denotes dose-corrected exposure relative to a reference, in per cent. A low value points to little systemic uptake. The term half-life denotes the time needed for the level to fall by half in the phase considered. Read a high half-life as slow decline. What is called Tmax is the time from dosing to the highest level. In general, Cmax refers to the peak of the concentration-time curve. One may read the ED50 as the dose that gives a 50% effect, or the effect in half of the subjects.

SMILES strings stand for the structures. Some results are limits rather than exact numbers.

The values below come from ChEMBL document CHEMBL1150301, “Structure-activity relationship studies on N'-aryl carbohydrazide P2X7 antagonists” (J Med Chem, 2008).

The target of series [1] is T1, P2X purinoceptor 7 (Rattus norvegicus, UniProt Q64663).
T1 sequence (Q64663 whole entry): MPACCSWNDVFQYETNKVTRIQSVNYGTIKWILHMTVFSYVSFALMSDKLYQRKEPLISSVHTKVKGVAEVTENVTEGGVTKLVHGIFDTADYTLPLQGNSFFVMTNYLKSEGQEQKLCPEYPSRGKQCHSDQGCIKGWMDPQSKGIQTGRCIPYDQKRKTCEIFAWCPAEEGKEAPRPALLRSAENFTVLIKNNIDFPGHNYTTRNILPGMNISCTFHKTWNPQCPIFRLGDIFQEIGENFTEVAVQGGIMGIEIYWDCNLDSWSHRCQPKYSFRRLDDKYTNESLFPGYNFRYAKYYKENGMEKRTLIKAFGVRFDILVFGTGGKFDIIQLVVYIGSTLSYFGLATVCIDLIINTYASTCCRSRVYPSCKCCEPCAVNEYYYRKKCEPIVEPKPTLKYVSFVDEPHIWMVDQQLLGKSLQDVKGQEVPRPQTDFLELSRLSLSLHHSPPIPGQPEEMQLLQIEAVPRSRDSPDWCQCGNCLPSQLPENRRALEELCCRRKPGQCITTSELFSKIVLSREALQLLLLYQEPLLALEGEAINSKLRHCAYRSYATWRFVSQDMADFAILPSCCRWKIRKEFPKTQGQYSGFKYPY
The experiment in a line: Antagonist activity at rat recombinant P2X7 receptor expressed in human 1321N1 cells assessed as benzoyl-ATP-induced calcium flux by FLIPR assay. Type of series: functional, cell-based. A digest of the protocol:
(§1)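 The human or rat P2X7 was stably transfected into 1321N1 astrocytoma cells, which lack endogenous P2X function. Cells were loaded with Fluo-4 and given a 5 min antagonist pretreatment before BzATP challenge. Ca2+ flux was read on FLIPR. Results are pIC50 ± SEM, n = 2, or ≥3 where marked.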

The target in series [2] is T2, P2X purinoceptor 7 (Homo sapiens, UniProt Q99572).
T2 sequence (Q99572 whole entry): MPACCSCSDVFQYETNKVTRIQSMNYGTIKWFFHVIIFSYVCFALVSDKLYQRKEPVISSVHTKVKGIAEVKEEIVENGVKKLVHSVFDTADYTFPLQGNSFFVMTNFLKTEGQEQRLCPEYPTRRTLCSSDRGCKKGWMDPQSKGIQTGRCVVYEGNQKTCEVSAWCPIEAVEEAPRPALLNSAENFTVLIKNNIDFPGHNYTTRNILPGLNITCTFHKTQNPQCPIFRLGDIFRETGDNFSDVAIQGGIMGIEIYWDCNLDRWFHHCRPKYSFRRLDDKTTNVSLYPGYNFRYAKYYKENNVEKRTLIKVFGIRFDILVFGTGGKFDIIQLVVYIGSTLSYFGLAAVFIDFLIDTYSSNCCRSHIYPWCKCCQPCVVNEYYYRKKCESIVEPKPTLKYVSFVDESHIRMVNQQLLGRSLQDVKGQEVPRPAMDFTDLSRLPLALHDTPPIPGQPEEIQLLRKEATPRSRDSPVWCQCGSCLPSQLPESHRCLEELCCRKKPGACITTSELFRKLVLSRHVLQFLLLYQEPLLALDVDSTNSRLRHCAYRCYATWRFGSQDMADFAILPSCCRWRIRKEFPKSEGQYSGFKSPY
The series can be described thus: Antagonist activity at human recombinant P2X7 receptor expressed in human 1321N1 cells assessed as benzoyl-ATP-induced calcium flux by FLIPR assay. Type of series: functional, cell-based. A digest of the protocol: as §1
For orientation: Calcium assays in cells follow changes in intracellular calcium, usually with a dye or a luminescent sensor.

Series [3] addresses T2, P2X purinoceptor 7. The series can be described thus: Antagonist activity at human recombinant P2X7 receptor expressed in differentiated human THP1 cells assessed as inhibition of benzoyl-ATP-induced IL1-beta release by ELISA. Format: functional, cell-based, THP-1. The gist of the method:
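THP-1 cells were differentiated with LPS and IFNγ. Compound was present while cells were stimulated with BzATP for 30 min. Released IL-1β was quantified by ELISA kit. Results are given as pIC50.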

Series [4] deals with Rattus norvegicus. The experiment in a line: AUC in rat at 5 umol/kg, ip. Type of series: ADME, organism-based, Plasma. As to conditions: in vivo. A digest of the protocol: (§2)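 Rats were dosed iv or ip at 5 µmol/kg in 10% DMSO/90% PEG. Plasma PK parameters were derived: Vβ, Clp, Cmax, Tmax, AUC, t1/2 and F.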
Series [5] is described as follows: Bioavailability in rat at 5 umol/kg, ip. Type of series: ADME, organism-based. As to conditions: in vivo. A digest of the protocol:
as §2

The nature of series [6]: Half life in rat at 5 umol/kg, iv. Format: ADME, organism-based. The note with it: in vivo. The gist of the method: as §2
For series [7], the system named is Rattus norvegicus. The series can be described thus: Tmax in rat at 5 umol/kg, ip. Format: ADME, organism-based. As to conditions: in vivo. A digest of the protocol: as §2
For series [8], the system named is Rattus norvegicus. The series can be described thus: Half life in rat at 5 umol/kg, ip. Type of series: ADME, organism-based. As to conditions: in vivo. A digest of the protocol:
as §2

Series [9] relates to Rattus norvegicus. The experiment in a line: AUC in rat at 5 umol/kg, iv. Type of series: ADME, organism-based, Plasma. The note with it: in vivo. The gist of the method: as §2
The test system of series [10] is Rattus norvegicus. The series can be described thus: Cmax in rat at 5 umol/kg, ip. Type of series: ADME, organism-based. On the set-up: dose 5 umol/kg, route intraperitoneal. The note with it: in vivo. The gist of the method:
as §2

Series [11] deals with Rattus norvegicus. The series can be described thus: Reversal of neuropathic pain in L5/L6 spinal nerve tight ligation rat model assessed as paw withdrawal threshold at 30 to 300 umol/kg, ip relative to contralateral paw. Type of series: functional. A digest of the protocol:
(§3)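 L5/L6 spinal nerve tight ligation was done 7–14 days before testing. Mechanical allodynia was measured with von Frey filaments before dosing, and rats with threshold <5 g were kept. Rats were retested 30 min after ip dosing at 30–300 µmol/kg. Reversal on the ipsilateral side was expressed relative to the contralateral side, and ED50 was derived.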

The test system of series [12] is Rattus norvegicus. The series can be described thus: Reversal of neuropathic pain in ip dosed L5/L6 spinal nerve tight ligation rat model assessed as paw withdrawal threshold. Format: functional. The gist of the method: as §3
Series [13] is described as follows: Volume of distribution at terminal phase in rat at 5 umol/kg, iv. Format: ADME, organism-based. The note with it: in vivo, read-out: Vbeta. The gist of the method:
as §2

Take `CC1(C)C2CCC1(C(=O)NNc1cccc3ncccc13)C(=O)C2` (stereo not drawn): the values for the IC50 at P2X purinoceptor 7 [1] and at P2X purinoceptor 7 [2] were 1510 nM and 1380 nM, respectively.
On the same counts, the results for `Cc1ccccc1NNC(=O)C1CCCCC1` are 245 nM and 174 nM.
For `CC1CCC(C)(C(=O)NNc2cccc3ncccc23)C1(C)C` (stereo not drawn) the same measures were 123 nM and 27.5 nM.
As to `O=C(NNc1cccc2ncccc12)C12CC3CC(CC1C3)C2`, the IC50 was 158 nM on P2X purinoceptor 7 [3], 52.5 nM at P2X purinoceptor 7 [1] and 27.5 nM at P2X purinoceptor 7 [2].
With `Cc1ccccc1NNC(=O)CCC(C)C`, the results for the IC50 at P2X purinoceptor 7 [1] and on P2X purinoceptor 7 [2] were 339 nM and 148 nM, respectively.
Take `COc1ccc(C2(C(=O)NNc3cccc4ncccc34)CCCCC2)cc1`: the IC50 is 51.3 nM at P2X purinoceptor 7 [1] and 52.5 nM at P2X purinoceptor 7 [2].
On the same counts, the results for `CCC12CC3CC(C1)CC(C(=O)NNc1cccc4ncccc14)(C3)C2` are 145 nM and 22.9 nM.
On to `O=C(NNc1cccc2ncccc12)C1(c2cccc(F)c2)CCCCC1`, for which the values for the IC50 on P2X purinoceptor 7 [1] and at P2X purinoceptor 7 [2] were 257 nM and 141 nM, respectively.
For `CC1(C)C(C(=O)NNc2cccc3ncccc23)C1(C)C` the same measures were 155 nM and 200 nM.
On the same counts, the results for `CCCCCCC(=O)NNc1ccccc1C` are 195 nM and 407 nM.
On the same counts, the results for `Cc1ccccc1NNC(=O)C1CCCCCC1` are 49 nM and 33.9 nM.
As to `Cc1ccccc1NNC(=O)C1(c2ccccc2)CCCC1`, the IC50 is 151 nM at P2X purinoceptor 7 [1] and 132 nM at P2X purinoceptor 7 [2].
In the case of `Cc1ccccc1NNC(=O)C1(C)CCCCC1`, the IC50 on P2X purinoceptor 7 [1] was 148 nM; at P2X purinoceptor 7 [2], 70.8 nM.
For `O=C(NNc1ccccc1Cl)C12CC3CC(CC(C3)C1)C2` the same measures were 33.9 nM and 11.5 nM.
In the case of `O=C(NNc1ccc(Cl)cc1Cl)C12CC3CC(CC(C3)C1)C2`, the pIC50 at P2X purinoceptor 7 [1] (1321-n1) is given as greater than 5. Besides, on P2X purinoceptor 7 [2], the IC50 is 372 nM.
Consider `O=C(NNc1cccnc1)C12CC3CC(CC(C3)C1)C2`, for which the results for the IC50 at P2X purinoceptor 7 [1] and on P2X purinoceptor 7 [2] were 977 nM and 832 nM, respectively.
Take `COc1ccc(NNC(=O)C23CC4CC(CC(C4)C2)C3)cc1`: the values for the IC50 at P2X purinoceptor 7 [1] and at P2X purinoceptor 7 [2] were 2450 nM and 977 nM, respectively.
On the same counts, the results for `Cc1ccc(C)c(NNC(=O)C23CC4CC(CC(C4)C2)C3)c1` are 135 nM and 57.5 nM.
For the compound `O=C(NNc1cccc2ncccc12)C12CC3CC(CC(C3)C1)C2`, the AUC with Rattus norvegicus [4] is 390 ng·h/mL; with Rattus norvegicus [9], 940 ng·h/mL. In [5], this compound came in with a bioavailability of 42%. Also, in series [6], the half-life was 24 min. For the same compound, in the series on Rattus norvegicus [7], the Tmax was determined as 30 min. Besides, the IC50 was 5.01 nM at P2X purinoceptor 7 [3], 44.7 nM on P2X purinoceptor 7 [1] and 10.2 nM on P2X purinoceptor 7 [2]. Also, the t1/2 with Rattus norvegicus [8] was 36 min. In the series on Rattus norvegicus [10], this compound registered a Cmax of 440 ng/mL. For the same compound, in the series with Rattus norvegicus [11], the Activity is 68%. The ED50 with Rattus norvegicus [12] was 92 µmol/kg. The Vd in [13] turned out to be 0.9 L/kg.
With `O=C(NNc1cccc(F)c1)C12CC3CC(CC(C3)C1)C2`, the results for the half-inhibitory concentration (IC50) at P2X purinoceptor 7 [1] and at P2X purinoceptor 7 [2] were 468 nM and 324 nM, respectively.
Take `O=C(NNc1ccccc1F)C12CC3CC(CC(C3)C1)C2`: the IC50 on P2X purinoceptor 7 [1] is 204 nM; at P2X purinoceptor 7 [2], 39.8 nM.
For `Cc1ccccc1NNC(=O)CC1CCCCC1` the same measures were 151 nM and 38.9 nM.
For `O=C(NNc1ccccn1)C12CC3CC(CC(C3)C1)C2` the same measures were 427 nM and 219 nM.
On the same counts, the results for `O=C(NNc1cccc2ncccc12)C1(c2ccccc2F)CCCCC1` are 324 nM and 191 nM.
`O=C(CC12CC3CC(CC(C3)C1)C2)NNc1cccc2ncccc12`: the IC50 is 603 nM on P2X purinoceptor 7 [1] and 57.5 nM at P2X purinoceptor 7 [2].
For `O=C(NNc1ccc(F)cc1)C12CC3CC(CC(C3)C1)C2` the same measures were 1070 nM and 282 nM.
For `Cc1ccccc1NNC(=O)C12CC3CC(CC(C3)C1)C2`, the IC50 at P2X purinoceptor 7 [1] was 28.2 nM; on P2X purinoceptor 7 [2] it was 11.7 nM.
Take `O=C(NNc1ccccc1)C12CC3CC(CC(C3)C1)C2`: the IC50 on P2X purinoceptor 7 [1] was 275 nM; on P2X purinoceptor 7 [2] it was 110 nM.
For `O=C(NNc1cccc2ncccc12)C1(c2ccc(F)cc2)CCCCC1` the same measures were 174 nM and 70.8 nM.
On the same counts, the results for `O=C(NNc1cccc2nc(Cl)ccc12)C12CC3CC(CC(C3)C1)C2` are 174 nM and 51.3 nM.
For `CC1(C(=O)NNc2cccc3ncccc23)CC2C=CC1C2` (stereo not drawn) the same measures were 31.6 nM and 18.6 nM.
With `O=C(NNc1cccc2ncccc12)C12CC3CC(CC(Cl)(C3)C1)C2`, the IC50 at P2X purinoceptor 7 [3] is less than 1 nM; on P2X purinoceptor 7 [1] it was 35.5 nM; on P2X purinoceptor 7 [2], 10.2 nM.
Regarding `O=C(NNc1cccc(Cl)c1Cl)C12CC3CC(CC(C3)C1)C2`, the IC50 at P2X purinoceptor 7 [1] was 51.3 nM; on P2X purinoceptor 7 [2], 34.7 nM.
With `O=C(NNc1cccc2ncccc12)C12CC3CC(CC(O)(C3)C1)C2`, the IC50 was 2240 nM at P2X purinoceptor 7 [1] and 275 nM at P2X purinoceptor 7 [2].
Turning to `O=C(NNc1cccc2cnccc12)C12CC3CC(CC(C3)C1)C2`, the IC50 on P2X purinoceptor 7 [1] was 151 nM; on P2X purinoceptor 7 [2] it was 33.9 nM.
